Measurements: ChEMBL document CHEMBL3769384, “Discovery of Tetrahydropyrazolopyridine as Sphingosine 1-Phosphate Receptor 3 (S1P3)-Sparing S1P1 Agonists Active at Low Oral Doses” (J Med Chem, 2016)

Columns and labels:
[1] = Activation of CYP1A (unknown origin); assay type: ADME; conditions: human
[2] = system: Salmonella typhimurium; assay: Mutagenicity in Salmonella typhimurium by Ames test; assay type: toxicity, organism-based; conditions: salmonella enterica subsp. enterica serovar typhimurium
[3] = system: Hepatocyte; assay: Intrinsic clearance in human hepatocytes at 0.5 uM after 2 hrs by LC-MS/MS analysis; assay type: ADME, cell-based
How it was run: (§1)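 Compound at 0.5 µM incubated with pooled cryopreserved hepatocytes (0.7 million cells/mL) in Williams Medium E at 37°C under CO2/O2. Supernatants analysed by LC-MS/MS. CLi was derived from a first-order rate constant, scaled with 1.2x10^8 cells/g liver (human, rat, mouse) or 2.4x10^8 cells/g liver (dog).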

[4] = system: Hepatocyte; assay: Intrinsic clearance in Sprague-Dawley rat hepatocytes at 0.5 uM after 2 hrs by LC-MS/MS analysis; assay type: ADME, cell-based; how it was run: as §1
[5] = Lipophilicity, log D of the compound at pH 2 by chromatography; assay type: physicochemical; conditions: buffer
[6] = target: T1, Cytochrome P450 1A2 (Homo sapiens, UniProt P05177); assay: Inhibition of CYP1A2 (unknown origin) coexpressed in Escherichia coli with human NADPH reductase using ethoxyresorufin as substrate after 10 mins by fluorescence assay; assay type: ADME
T1 sequence (P05177 whole entry): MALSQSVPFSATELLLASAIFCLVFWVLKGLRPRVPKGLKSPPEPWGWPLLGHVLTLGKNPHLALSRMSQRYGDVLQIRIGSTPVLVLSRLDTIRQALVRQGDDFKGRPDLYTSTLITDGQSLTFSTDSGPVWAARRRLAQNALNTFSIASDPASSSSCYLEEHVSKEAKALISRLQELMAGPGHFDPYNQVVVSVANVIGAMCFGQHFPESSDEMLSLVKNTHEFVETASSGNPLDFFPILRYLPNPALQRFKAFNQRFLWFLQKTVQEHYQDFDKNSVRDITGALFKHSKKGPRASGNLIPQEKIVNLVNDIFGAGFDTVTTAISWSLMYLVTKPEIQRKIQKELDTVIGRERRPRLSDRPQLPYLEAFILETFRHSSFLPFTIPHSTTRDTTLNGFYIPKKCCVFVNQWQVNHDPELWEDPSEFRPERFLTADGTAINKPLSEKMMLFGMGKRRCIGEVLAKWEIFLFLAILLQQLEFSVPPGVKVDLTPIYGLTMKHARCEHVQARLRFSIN
How it was run: (§2)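 Recombinant CYP co-expressed in E. coli with human NADPH reductase, incubated with an isoform-specific pro-fluorescent substrate and compound (nine concentrations, 0.1-100 µM) plus a 0.2 mM NADPH regenerating system for 10 min at 37°C. Fluorescent metabolite formation was monitored.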

[7] = target: Cytochrome P450 2C19 (Homo sapiens, UniProt P33261); assay: Inhibition of CYP2C19 (unknown origin) coexpressed in Escherichia coli with human NADPH reductase using 3-butyryl-7-methoxycoumarin as substrate after 10 mins by fluorescence assay; assay type: ADME; how it was run: as §2
Cytochrome P450 2C19, sequence (P33261 whole entry): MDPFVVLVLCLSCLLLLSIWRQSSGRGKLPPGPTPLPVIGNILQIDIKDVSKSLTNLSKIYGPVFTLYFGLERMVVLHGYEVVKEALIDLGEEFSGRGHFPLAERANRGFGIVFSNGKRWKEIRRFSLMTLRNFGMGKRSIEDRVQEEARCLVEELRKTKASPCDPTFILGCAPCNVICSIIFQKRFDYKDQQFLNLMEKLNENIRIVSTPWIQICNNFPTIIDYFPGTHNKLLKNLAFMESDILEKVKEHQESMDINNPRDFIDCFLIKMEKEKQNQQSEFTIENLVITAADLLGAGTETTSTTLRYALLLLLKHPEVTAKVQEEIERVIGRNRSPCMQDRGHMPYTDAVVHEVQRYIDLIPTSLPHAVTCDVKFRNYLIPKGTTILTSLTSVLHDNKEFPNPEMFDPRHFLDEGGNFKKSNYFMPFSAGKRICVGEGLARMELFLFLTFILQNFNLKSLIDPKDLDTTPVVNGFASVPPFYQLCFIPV

[8] = Fraction unbound in CD rat blood after 4 hrs by LC-MS/MS analysis; assay type: ADME, tissue-based
How it was run: (§3)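 Fresh blood (CD rat, CD1 mouse, Beagle dog, single human donor) spiked at 1000 ng/mL and dialysed against PBS by rapid equilibrium dialysis for 4 h at 37°C. Matrix-matched LC-MS/MS; unbound fraction taken from the buffer/blood peak area ratio.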

[9] = target: T2, Cytochrome P450 3A4 (Homo sapiens, UniProt P08684); assay: Inhibition of human CYP3A4 by VG metabolism assay; assay type: ADME
T2 sequence (P08684 whole entry): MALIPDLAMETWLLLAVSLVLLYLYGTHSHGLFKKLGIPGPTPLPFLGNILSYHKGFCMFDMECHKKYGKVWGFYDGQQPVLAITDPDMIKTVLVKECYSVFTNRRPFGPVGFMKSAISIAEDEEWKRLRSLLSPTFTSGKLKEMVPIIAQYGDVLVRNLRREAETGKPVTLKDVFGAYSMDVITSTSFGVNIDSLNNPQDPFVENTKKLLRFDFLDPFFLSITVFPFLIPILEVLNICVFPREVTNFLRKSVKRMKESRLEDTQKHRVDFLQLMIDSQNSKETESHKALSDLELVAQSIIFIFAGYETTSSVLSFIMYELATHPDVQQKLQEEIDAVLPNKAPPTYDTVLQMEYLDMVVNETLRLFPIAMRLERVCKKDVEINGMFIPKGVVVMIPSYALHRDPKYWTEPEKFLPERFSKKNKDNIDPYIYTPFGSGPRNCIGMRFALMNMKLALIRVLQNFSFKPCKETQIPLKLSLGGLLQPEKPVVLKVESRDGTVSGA

[10] = Fraction unbound in CD1 mouse blood after 4 hrs by LC-MS/MS analysis; assay type: ADME, tissue-based; how it was run: as §3
[11] = target: Cytochrome P450 2D6 (Homo sapiens, UniProt P10635); assay: Inhibition of CYP2D6 (unknown origin) coexpressed in Escherichia coli with human NADPH reductase using 4-methylaminomethyl-7-methoyxycoumarin as substrate after 10 mins by fluorescence assay; assay type: ADME; how it was run: as §2
Cytochrome P450 2D6, sequence (P10635 whole entry): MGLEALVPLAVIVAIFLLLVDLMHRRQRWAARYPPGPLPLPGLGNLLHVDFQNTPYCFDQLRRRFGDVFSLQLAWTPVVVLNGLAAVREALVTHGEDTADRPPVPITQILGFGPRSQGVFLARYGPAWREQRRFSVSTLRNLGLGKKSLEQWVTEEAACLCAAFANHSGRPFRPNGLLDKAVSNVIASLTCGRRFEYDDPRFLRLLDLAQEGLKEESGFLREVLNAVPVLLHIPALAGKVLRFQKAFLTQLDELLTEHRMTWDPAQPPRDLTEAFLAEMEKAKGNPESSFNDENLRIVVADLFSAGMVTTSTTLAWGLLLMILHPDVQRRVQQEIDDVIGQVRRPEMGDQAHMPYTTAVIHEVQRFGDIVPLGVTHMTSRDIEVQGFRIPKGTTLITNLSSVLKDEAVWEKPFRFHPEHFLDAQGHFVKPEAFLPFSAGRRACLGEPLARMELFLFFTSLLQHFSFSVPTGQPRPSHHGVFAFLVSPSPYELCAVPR

[12] = target: Sphingosine 1-phosphate receptor 5 (Homo sapiens, UniProt Q9H228); assay: Agonist activity at human S1P5 receptor expressed in CHO-K1 cells by aequorin calcium accumulation assay; assay type: functional, cell-based
Sphingosine 1-phosphate receptor 5, sequence (Q9H228 whole entry): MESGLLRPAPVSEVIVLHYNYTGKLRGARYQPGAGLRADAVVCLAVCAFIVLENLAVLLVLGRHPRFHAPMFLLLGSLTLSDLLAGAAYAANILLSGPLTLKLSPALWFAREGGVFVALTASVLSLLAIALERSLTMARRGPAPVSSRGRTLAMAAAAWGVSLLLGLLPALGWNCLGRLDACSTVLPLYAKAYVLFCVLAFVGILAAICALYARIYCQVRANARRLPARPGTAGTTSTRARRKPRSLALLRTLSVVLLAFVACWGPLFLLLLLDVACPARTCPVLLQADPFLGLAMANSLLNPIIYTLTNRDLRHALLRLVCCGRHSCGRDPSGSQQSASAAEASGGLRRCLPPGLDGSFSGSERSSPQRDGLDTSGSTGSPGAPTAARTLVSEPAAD
How it was run: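 CHO-K1 aequorin lines revived in DMEM F12 with 10% charcoal-stripped FBS, recovered 30 min at 37°C, then loaded 18-24 h at room temperature in the dark with 5 µM coelenterazine at 2.5x10^6 cells/mL. Cells were added at 1x10^5/well to compound, and flash luminescence was recorded immediately.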

[13] = target: Cytochrome P450 2C9 (Homo sapiens, UniProt P11712); assay: Inhibition of CYP2C9 (unknown origin) coexpressed in Escherichia coli with human NADPH reductase using 7-methoxy-4-trifluoromethylcoumarin-3-acetic acid as substrate after 10 mins by fluorescence assay; assay type: ADME; how it was run: as §2
Cytochrome P450 2C9, sequence (P11712 whole entry): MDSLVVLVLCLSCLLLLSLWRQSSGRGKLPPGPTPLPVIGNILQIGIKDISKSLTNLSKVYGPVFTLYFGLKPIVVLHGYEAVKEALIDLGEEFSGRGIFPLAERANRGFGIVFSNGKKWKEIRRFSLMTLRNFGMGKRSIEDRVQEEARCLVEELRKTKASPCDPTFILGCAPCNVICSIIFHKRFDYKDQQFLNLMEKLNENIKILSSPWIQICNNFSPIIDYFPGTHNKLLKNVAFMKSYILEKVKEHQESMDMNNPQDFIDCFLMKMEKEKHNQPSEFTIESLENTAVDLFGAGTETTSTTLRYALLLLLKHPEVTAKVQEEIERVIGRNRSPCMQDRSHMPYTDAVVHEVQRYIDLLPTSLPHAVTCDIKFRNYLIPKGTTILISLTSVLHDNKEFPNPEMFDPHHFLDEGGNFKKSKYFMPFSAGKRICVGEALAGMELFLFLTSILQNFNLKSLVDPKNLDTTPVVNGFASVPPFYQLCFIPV

[14] = system: Rattus norvegicus; assay: Lymphopenia activity in oral dosed Lewis rat
[15] = Intrinsic clearance in cynomolgus monkey hepatocytes at 0.5 uM after 2 hrs by LC-MS/MS analysis; assay type: ADME, cell-based, Macaca fascicularis, Hepatocyte
[16] = target: Sphingosine 1-phosphate receptor 2 (Homo sapiens, UniProt O95136); assay: Agonist activity at human S1P2 receptor expressed in Saccharomyces cerevisiae after 24 hrs by reporter gene assay
Sphingosine 1-phosphate receptor 2, sequence (O95136 whole entry): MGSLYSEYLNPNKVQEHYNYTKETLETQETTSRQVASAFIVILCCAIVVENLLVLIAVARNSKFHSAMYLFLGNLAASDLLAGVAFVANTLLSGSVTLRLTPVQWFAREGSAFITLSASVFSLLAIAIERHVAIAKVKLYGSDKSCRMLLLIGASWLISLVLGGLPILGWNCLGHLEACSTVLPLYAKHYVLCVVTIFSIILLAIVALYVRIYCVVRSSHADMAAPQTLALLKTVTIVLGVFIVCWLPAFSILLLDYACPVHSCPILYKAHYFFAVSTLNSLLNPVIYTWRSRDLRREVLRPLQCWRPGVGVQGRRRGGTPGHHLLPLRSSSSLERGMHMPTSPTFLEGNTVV
How it was run: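 S. cerevisiae with integrated S1P2 under the GPD promoter, seeded at 0.02 OD600 in histidine-free minimal medium with 5 mM 3-aminotriazole and 100 µM fluorescein-di-(β-D-glucopyranoside). Agonist-driven growth was read as fluorescein fluorescence (ex 485/em 535 nm) after 24 h at 30°C.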

[17] = Lipophilicity, log D of the compound at pH 10.5 by chromatography; assay type: physicochemical; conditions: buffer
[18] = Lipophilicity, log D of the compound at pH 7.4 by chromatography; assay type: physicochemical; conditions: buffer
[19] = target: Sphingosine 1-phosphate receptor 3 (Homo sapiens, UniProt Q99500); assay: Agonist activity at human S1P3 receptor expressed in RBL cells by [35S]GTP-gammaS accumulation assay; assay type: cell-based
Sphingosine 1-phosphate receptor 3, sequence (Q99500 whole entry): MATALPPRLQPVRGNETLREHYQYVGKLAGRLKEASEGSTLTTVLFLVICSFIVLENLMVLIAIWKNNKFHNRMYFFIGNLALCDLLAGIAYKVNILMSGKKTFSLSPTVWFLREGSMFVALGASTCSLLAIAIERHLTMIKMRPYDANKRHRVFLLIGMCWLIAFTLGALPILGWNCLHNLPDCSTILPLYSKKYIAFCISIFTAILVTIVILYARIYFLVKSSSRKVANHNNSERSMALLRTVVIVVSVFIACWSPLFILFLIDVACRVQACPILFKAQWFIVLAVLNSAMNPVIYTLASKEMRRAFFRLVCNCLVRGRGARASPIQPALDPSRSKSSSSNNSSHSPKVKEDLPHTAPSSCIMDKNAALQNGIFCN
How it was run: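 Sucrose-gradient-purified RBL S1P3 membranes (0.44 µg/well) precoupled 30 min on ice to WGA SPA beads with 2 µg/well saponin in HEPES/MgCl2/NaCl buffer pH 7.4. 5 µM GDP final and 0.3 nM [35S]GTPγS final added, then dispensed onto compound in DMSO. Read by scintillation proximity after 3 h at room temperature.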

[20] = Oral bioavailability in rat; assay type: ADME, organism-based; conditions: in vivo
[21] = target: T2, Cytochrome P450 3A4; assay: Inhibition of human CYP3A4 coexpressed in Escherichia coli with human NADPH reductase using midazolam as substrate at 0.1 to 100 uM by fluorescence assay; assay type: ADME; conditions: TDE = time-dependent effect
[22] = Fraction unbound in human blood after 4 hrs by LC-MS/MS analysis; assay type: ADME, tissue-based; how it was run: as §3
[23] = target: T2, Cytochrome P450 3A4; assay: Inhibition of human CYP3A4 coexpressed in Escherichia coli with human NADPH reductase using atorvastatin as substrate at 0.1 to 100 uM by fluorescence assay; assay type: ADME; conditions: TDE = time-dependent effect
[24] = Intrinsic clearance in beagle dog hepatocytes at 0.5 uM after 2 hrs by LC-MS/MS analysis; assay type: ADME, cell-based, Canis lupus familiaris, Hepatocyte; how it was run: as §1
[25] = target: T2, Cytochrome P450 3A4; assay: Inhibition of human CYP3A4 coexpressed in Escherichia coli with human NADPH reductase using nifedipine as substrate at 0.1 to 100 uM by fluorescence assay; assay type: ADME; conditions: TDE = time-dependent effect

## Cc1c2c(nn1-c1nnc(-c3ccc(OC(C)C)c(Cl)c3)s1)CCN(CCC(=O)O)C2
[1]
  Activity: Not Active
[2]
  Activity: Non-toxic
[3]
  CLH: 1.8 mL/min/g
[4]
  CLH: 3.2 mL/min/g
[5]
  chromatographic logD: 1.03
[6]
  IC50: > 50 µM
[7]
  IC50: > 50 µM
[8]
  fraction unbound at 4 h: 0.014
[9]
  IC50: > 50 µM
[10]
  fraction unbound at 4 h: 0.011
[11]
  IC50: > 50 µM
[12]
  EC50: 0.0166 µM
[13]
  IC50: > 50 µM
[14]
  IC50: 0.006 µM
[15]
  CLH: 4.2 mL/min/g
[16]
  EC50: > 31.6 µM
[17]
  chromatographic logD: 1.53
[18]
  chromatographic logD: 3.73
[19]
  EC50: > 31.6 µM
[20]
  bioavailability: 52%
[21]
  inhibition (INH): tde
[22]
  fraction unbound at 4 h: 0.008
[23]
  inhibition (INH): tde
[24]
  CLH: 6 mL/min/g
[25]
  inhibition (INH): tde
